Legend:
[1] = target: T1, Myosin-IIIb (Homo sapiens) (UniProt Q8WXR4); experiment: Competitive binding affinity to MYO3B (unknown origin) at 10 uM in presence of ATP relative to control
T1 sequence (whole entry): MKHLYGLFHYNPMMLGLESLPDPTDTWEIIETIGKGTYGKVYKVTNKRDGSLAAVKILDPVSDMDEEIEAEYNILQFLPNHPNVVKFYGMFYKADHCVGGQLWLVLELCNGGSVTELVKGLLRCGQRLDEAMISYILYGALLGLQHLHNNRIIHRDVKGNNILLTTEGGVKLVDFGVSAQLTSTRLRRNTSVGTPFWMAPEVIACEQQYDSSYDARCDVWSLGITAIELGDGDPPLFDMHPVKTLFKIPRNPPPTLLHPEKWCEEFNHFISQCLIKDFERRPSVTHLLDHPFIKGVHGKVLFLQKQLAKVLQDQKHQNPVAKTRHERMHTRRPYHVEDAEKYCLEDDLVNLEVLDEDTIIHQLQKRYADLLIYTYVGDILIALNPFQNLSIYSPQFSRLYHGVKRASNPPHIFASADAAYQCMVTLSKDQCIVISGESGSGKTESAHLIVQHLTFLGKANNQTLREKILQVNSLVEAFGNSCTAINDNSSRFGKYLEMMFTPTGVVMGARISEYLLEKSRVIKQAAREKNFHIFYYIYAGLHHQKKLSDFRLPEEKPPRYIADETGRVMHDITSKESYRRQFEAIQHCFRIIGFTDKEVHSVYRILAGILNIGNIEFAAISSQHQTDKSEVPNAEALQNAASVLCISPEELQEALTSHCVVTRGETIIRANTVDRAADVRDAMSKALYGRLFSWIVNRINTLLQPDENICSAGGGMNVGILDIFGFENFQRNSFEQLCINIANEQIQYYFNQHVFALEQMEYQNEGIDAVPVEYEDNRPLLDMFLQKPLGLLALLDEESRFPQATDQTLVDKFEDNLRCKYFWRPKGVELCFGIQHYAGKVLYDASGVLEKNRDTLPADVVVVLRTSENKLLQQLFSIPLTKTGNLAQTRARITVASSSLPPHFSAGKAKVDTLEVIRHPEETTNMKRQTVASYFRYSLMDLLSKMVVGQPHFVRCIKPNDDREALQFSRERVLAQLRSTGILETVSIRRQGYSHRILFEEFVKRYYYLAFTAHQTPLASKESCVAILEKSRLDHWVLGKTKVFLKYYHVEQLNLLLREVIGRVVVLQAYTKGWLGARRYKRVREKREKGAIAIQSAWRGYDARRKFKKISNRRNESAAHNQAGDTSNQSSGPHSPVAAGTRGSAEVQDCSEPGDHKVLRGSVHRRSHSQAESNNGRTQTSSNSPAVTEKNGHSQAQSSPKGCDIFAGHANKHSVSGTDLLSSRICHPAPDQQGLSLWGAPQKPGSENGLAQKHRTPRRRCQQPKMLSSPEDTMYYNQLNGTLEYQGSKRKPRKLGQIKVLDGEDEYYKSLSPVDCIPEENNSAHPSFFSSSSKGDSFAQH

[2] = target: Interferon-induced, double-stranded RNA-activated protein kinase (Homo sapiens, UniProt P19525); experiment: Competitive binding affinity to PRKR (unknown origin) at 10 uM in presence of ATP relative to control
[3] = target: Ribosomal protein S6 kinase alpha-5 (Homo sapiens) (UniProt O75582); experiment: Competitive binding affinity to RPS6KA5 kinase domain 2 (unknown origin) at 10 uM in presence of ATP relative to control
[4] = target: Serine/threonine-protein kinase 32B (Homo sapiens) (UniProt Q9NY57); experiment: Competitive binding affinity to YANK2 (unknown origin) at 10 uM in presence of ATP relative to control
Homo sapiens = organism: Homo sapiens; experiment: Competitive binding affinity to EGFR L747 to T751 deletion mutant, Sins mutant (unknown origin) at 10 uM in presence of ATP relative to control
[5] = target: Serine/threonine-protein kinase PAK 2 (Homo sapiens) (UniProt Q13177); experiment: Competitive binding affinity to PAK2 (unknown origin) at 10 uM in presence of ATP relative to control
Procedure, shortened: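 In vitro ATP-site competition binding assay across a diverse panel of 128 kinases, with compound tested at a single concentration. Kinase selectivity scores (S15) were calculated from the panel profiles.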

[6] = target: Mitogen-activated protein kinase kinase kinase kinase 1 (Homo sapiens) (UniProt Q92918); experiment: Competitive binding affinity to MAP4K1 (unknown origin) at 10 uM in presence of ATP relative to control
[7] = target: NT-3 growth factor receptor (Homo sapiens) (UniProt Q16288); experiment: Competitive binding affinity to TRKC (unknown origin) at 10 uM in presence of ATP relative to control
[8] = target: Activated CDC42 kinase 1 (Homo sapiens) (UniProt Q07912); experiment: Competitive binding affinity to TNK2 (unknown origin) at 10 uM in presence of ATP relative to control
[9] = target: Ribosomal protein S6 kinase alpha-4 (Homo sapiens) (UniProt O75676); experiment: Competitive binding affinity to RPS6KA4 kinase domain 2 (unknown origin) at 10 uM in presence of ATP relative to control
[10] = system: Tyrosine-protein kinase ABL1 (Homo sapiens), P00519 [M351T]; experiment: Competitive binding affinity to ABL1 M351T mutant (unknown origin) at 10 uM in presence of ATP relative to control
[11] = target: T2, Serine/threonine-protein kinase 3 (Homo sapiens) (UniProt Q13188); experiment: Competitive binding affinity to STK3 (unknown origin) at 10 uM in presence of ATP relative to control
T2 sequence (whole entry): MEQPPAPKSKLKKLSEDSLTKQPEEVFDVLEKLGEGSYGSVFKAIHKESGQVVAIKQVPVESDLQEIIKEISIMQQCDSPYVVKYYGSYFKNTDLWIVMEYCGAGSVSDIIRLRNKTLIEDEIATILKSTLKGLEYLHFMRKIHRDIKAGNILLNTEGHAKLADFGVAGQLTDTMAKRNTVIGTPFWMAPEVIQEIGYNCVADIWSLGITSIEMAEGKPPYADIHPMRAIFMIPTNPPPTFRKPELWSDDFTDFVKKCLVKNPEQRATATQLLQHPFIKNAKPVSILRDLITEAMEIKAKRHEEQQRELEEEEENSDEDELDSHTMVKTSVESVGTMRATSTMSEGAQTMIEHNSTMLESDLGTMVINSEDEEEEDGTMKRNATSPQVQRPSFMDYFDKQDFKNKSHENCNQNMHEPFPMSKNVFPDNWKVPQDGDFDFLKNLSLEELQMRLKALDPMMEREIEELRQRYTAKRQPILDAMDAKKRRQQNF

Sequence of Serine/threonine-protein kinase 32B (Homo sapiens) (Q9NY57 whole entry): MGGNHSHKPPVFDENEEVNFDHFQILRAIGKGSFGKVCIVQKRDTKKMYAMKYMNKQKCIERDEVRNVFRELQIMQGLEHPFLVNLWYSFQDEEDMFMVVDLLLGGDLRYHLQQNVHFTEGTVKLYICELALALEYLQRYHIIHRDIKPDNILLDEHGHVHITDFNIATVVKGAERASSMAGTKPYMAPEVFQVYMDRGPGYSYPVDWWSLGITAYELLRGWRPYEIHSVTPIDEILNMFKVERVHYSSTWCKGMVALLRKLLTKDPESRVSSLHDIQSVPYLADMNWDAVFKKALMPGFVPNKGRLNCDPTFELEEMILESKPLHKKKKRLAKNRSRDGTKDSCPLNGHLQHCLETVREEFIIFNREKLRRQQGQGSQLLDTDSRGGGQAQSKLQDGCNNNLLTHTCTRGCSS
Sequence of Ribosomal protein S6 kinase alpha-5 (Homo sapiens) (O75582 whole entry, looked up, the tested form may be a part): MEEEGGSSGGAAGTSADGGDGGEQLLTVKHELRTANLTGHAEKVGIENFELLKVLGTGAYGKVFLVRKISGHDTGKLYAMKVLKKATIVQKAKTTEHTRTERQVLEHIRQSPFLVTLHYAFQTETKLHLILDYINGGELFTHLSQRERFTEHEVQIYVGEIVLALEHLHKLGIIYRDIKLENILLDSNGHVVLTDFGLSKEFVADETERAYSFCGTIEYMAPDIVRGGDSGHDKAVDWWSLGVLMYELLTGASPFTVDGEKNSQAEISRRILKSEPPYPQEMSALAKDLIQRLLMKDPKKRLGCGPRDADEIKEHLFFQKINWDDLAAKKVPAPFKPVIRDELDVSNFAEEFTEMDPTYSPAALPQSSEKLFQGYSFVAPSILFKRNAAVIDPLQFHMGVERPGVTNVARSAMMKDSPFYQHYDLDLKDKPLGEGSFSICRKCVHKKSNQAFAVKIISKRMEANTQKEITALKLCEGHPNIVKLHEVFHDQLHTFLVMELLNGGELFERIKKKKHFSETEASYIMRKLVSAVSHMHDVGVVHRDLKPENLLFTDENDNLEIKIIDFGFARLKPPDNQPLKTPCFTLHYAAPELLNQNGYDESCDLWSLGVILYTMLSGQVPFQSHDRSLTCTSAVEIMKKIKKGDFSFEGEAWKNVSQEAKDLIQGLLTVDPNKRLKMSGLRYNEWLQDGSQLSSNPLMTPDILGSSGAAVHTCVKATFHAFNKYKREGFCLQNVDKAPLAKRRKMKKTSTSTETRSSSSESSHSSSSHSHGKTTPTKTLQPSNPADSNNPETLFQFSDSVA
Sequence of Interferon-induced, double-stranded RNA-activated protein kinase (P19525 whole entry, the tested form may be a part): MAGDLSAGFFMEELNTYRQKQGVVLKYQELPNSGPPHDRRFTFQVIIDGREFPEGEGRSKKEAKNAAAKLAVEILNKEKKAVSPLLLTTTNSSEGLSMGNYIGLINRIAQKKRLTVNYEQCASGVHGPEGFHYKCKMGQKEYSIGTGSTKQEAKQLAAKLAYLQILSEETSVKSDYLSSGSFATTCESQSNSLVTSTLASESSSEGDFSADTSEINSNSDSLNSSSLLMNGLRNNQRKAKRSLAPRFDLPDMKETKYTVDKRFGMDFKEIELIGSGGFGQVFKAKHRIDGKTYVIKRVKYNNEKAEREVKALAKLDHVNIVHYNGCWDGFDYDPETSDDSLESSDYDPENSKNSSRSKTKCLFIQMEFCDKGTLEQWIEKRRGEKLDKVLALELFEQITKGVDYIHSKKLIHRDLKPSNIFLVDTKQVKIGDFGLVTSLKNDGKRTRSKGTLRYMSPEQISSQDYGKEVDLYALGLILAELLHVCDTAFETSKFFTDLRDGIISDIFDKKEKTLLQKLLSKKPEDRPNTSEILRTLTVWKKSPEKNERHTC
Sequence of Ribosomal protein S6 kinase alpha-4 (Homo sapiens) (O75676 whole entry, looked up, the tested form may be a part): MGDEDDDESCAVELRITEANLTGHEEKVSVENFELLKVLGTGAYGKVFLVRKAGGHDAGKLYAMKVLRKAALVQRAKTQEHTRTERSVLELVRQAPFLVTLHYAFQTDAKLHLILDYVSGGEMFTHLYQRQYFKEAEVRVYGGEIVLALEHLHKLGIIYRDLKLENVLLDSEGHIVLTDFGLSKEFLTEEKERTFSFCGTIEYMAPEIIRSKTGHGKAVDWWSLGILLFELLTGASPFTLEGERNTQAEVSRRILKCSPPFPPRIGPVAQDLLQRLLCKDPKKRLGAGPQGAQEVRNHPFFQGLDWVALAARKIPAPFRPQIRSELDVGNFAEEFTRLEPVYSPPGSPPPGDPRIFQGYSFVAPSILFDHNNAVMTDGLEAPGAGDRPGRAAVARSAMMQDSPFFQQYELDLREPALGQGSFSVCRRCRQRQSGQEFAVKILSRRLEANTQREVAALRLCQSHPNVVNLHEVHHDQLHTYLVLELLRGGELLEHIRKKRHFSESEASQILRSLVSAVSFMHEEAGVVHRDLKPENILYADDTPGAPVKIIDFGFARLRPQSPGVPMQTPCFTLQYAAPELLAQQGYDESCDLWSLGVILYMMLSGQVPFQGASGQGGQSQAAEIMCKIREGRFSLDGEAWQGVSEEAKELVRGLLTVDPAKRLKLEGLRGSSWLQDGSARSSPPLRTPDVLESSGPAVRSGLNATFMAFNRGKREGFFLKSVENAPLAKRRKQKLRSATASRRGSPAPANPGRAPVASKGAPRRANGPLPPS
Sequence of Activated CDC42 kinase 1 (Homo sapiens) (Q07912 whole entry, looked up, the tested form may be a part): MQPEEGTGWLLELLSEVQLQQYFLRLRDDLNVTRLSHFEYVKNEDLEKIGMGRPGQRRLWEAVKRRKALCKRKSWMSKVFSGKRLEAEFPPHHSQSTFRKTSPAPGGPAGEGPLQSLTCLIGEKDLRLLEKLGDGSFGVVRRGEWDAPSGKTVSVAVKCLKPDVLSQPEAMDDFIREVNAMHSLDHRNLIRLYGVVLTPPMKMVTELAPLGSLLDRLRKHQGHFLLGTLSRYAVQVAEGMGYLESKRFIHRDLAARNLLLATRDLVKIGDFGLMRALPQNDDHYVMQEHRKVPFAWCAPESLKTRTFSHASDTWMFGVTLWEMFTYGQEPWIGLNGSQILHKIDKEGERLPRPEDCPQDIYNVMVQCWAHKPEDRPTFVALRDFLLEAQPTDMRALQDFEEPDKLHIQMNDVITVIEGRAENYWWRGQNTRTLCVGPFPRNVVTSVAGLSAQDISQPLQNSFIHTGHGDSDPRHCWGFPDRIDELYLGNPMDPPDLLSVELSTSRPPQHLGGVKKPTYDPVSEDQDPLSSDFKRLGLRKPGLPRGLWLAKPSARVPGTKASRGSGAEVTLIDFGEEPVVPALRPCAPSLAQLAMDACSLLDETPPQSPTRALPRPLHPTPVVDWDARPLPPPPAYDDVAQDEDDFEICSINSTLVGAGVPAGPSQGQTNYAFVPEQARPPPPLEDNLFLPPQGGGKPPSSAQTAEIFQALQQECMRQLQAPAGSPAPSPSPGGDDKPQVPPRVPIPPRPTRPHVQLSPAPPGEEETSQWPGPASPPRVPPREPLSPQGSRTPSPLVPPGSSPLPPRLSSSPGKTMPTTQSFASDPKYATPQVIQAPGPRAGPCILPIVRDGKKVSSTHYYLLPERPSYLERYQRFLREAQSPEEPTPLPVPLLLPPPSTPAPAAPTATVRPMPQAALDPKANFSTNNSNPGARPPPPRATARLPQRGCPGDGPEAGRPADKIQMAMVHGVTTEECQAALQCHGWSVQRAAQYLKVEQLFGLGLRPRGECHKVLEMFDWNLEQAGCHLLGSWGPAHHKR
Sequence of Serine/threonine-protein kinase PAK 2 (Homo sapiens) (Q13177 whole entry): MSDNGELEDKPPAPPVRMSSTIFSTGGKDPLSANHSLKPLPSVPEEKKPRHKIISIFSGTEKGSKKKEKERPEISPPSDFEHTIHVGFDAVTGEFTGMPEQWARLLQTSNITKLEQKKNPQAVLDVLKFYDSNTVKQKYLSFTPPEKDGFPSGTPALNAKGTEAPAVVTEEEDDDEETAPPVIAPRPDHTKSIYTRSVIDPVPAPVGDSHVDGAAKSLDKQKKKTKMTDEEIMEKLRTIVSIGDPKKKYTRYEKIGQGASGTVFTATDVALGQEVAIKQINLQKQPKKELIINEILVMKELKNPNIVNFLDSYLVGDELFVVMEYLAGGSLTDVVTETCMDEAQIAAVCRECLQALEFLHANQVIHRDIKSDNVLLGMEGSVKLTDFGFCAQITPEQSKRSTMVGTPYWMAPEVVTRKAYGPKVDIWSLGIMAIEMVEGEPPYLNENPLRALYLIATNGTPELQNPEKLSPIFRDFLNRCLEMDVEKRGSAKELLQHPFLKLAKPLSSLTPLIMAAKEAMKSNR
Sequence of Mitogen-activated protein kinase kinase kinase kinase 1 (Homo sapiens) (Q92918 whole entry, looked up): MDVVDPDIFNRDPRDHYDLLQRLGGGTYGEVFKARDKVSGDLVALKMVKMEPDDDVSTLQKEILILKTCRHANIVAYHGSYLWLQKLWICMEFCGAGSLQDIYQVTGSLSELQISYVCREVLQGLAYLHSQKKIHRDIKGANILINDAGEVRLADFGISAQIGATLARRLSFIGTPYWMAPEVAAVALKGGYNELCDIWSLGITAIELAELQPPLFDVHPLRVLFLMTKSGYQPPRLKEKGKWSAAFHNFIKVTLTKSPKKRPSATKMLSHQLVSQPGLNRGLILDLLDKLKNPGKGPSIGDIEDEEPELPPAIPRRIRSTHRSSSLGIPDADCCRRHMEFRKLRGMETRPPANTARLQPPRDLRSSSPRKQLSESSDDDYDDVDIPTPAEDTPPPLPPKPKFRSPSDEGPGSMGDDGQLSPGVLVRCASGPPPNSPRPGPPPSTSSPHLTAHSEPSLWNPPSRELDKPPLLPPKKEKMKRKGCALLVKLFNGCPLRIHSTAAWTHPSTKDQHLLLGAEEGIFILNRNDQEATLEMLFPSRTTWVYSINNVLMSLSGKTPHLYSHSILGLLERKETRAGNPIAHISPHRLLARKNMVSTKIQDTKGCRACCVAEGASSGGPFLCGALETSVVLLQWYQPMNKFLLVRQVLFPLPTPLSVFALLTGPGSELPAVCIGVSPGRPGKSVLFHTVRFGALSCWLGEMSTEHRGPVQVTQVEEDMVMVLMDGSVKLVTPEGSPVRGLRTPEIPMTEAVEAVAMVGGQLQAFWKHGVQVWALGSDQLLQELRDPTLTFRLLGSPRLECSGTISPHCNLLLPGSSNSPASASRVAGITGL

Row | Structure (SMILES) | inhibition [1] | inhibition [2] | inhibition [3] | inhibition [4] | inhibition (Homo sapiens) | inhibition [5] | inhibition [6] | inhibition [7] | inhibition [8] | inhibition [9] | inhibition [10] | inhibition [11]
1 | O[C@H]1CC[C@H](Nc2nccc(-n3nnc4ccccc43)n2)CC1 | < 50% | 100% | 85% | < 50% | < 50% | < 50% | < 50% | < 50% | < 50% | 94% | < 50% | 
2 | O[C@H]1CC[C@H](Nc2nccc(-n3ncc4ccccc43)n2)CC1 | < 50% | 100% | 66% | < 50% | < 50% | < 50% | < 50% | < 50% | < 50% | < 50% | < 50% | 
3 | O[C@H]1CC[C@H](Nc2nccc(-c3n[nH]c4ccccc34)n2)CC1 |  |  |  | < 50% | < 50% | 82% | 97% | 99% | < 50% |  | < 50% | 94%
4 | O[C@H]1CC[C@H](Nc2nccc(-n3ccc4ccccc43)n2)CC1 | < 50% | 95% | < 50% | < 50% | < 50% | < 50% | < 50% | < 50% | < 50% | < 50% | < 50% | 
5 | O=C([C@H]1CC[C@H](Nc2nccc(-n3nnc4ccccc43)n2)CC1)N1CCOCC1 |  |  |  |  |  |  |  |  |  |  |  | 86%
6 | N[C@H]1CC[C@H](Nc2nccc(-n3nnc4ccccc43)n2)CC1 |  |  |  |  |  |  |  |  |  |  |  | 96%

Reference: ChEMBL document CHEMBL2424622, “Development of amino-pyrimidine inhibitors of c-Jun N-terminal kinase (JNK): kinase profiling guided optimization of a 1,2,3-benzotriazole lead” (Bioorg Med Chem Lett, 2013)
